Source: ChEMBL document CHEMBL1155568, “Biological characterization of fusapyrone and deoxyfusapyrone, two bioactive secondary metabolites of Fusarium semitectum” (J Nat Prod, 2000)
Activity calls are given as the source filed them. No cut-off for these calls is given here.

Columns and labels:
[1] = tested on: Alternaria alternata; assay: Antifungal activity against Alternaria alternata ITEM 526 at 15 ug/disk by paper disk method; assay type: functional; conditions: read-out: IZ
Summary of the method: (§1)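 Agar diffusion: a 0.7% water-agar overlay carrying 10^4 conidia/mL (or yeast cells) is poured on PDA. 6-mm cellulose disks loaded with methanolic compound at 5 or 15 µg/disk are air-dried and applied, with nystatin as comparator. Plates incubated 24-72 h at 25 °C; inhibition halo diameter read from three disks. Agar under each disk is subcultured on PDA to score fungicidal/fungistatic effect. Experiment run twice and averaged.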

[2] = tested on: Plenodomus tracheiphilus; assay: Antifungal activity against Phoma tracheiphilla ITEM 1605 at 15 ug/disk by paper disk method; assay type: functional; conditions: read-out: IZ
Summary of the method: (§2)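 Agar overlay disk diffusion on plant-derived filamentous fungi and yeasts: 0.7% water-agar seeded with 10^4 conidia/mL or a yeast cell suspension, poured over PDA. 6-mm cellulose disks were loaded from methanolic solutions and air-dried, with nystatin as comparator. Plates ran 24-72 h at 25 °C; inhibition halo was measured over three disks. Agar beneath disks was subcultured on PDA to separate fungicidal from fungistatic, scored in four classes; run twice, averaged.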

[3] = tested on: Cladosporium cladosporioides; assay: Antifungal activity against Cladosporium cladosporioides ITEM 2079 at 15 ug/disk by paper disk method; assay type: functional; conditions: read-out: IZ; summary of the method: as §1
[4] = tested on: Penicillium verrucosum; assay: Antifungal activity against Penicillium verrucosum ITEM 439 at 15 ug/disk by paper disk method; assay type: functional; conditions: read-out: IZ; summary of the method: as §2
[5] = tested on: Aspergillus fumigatus; assay: Antifungal activity against Aspergillus fumigatus 1 after 24 hrs by broth micromethod assay; assay type: functional
Summary of the method: (§3)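 Broth microdilution in YNB with 0.5% glucose, phosphate buffer pH 7, using ten 2-fold dilutions (50-0.097 µg/mL). Inoculum from 24-48 h Sabouraud agar cultures, final 5 × 10^2 cells for C. albicans and C. kefyr, 5 × 10^3 cells/conidia for C. glabrata, Cryptococcus neoformans and Aspergillus. Incubated at 35 °C up to 72 h, read every 24 h. MIC is the complete absence of growth versus medium controls.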

[6] = tested on: Alternaria alternata; assay: Antifungal activity against Alternaria alternata ITEM 468 at 15 ug/disk by paper disk method; assay type: functional; conditions: read-out: IZ; summary of the method: as §1
[7] = tested on: Nakaseomyces glabratus; assay: Antifungal activity against Candida glabrata 12 after 24 hrs by broth micromethod assay; assay type: functional; summary of the method: as §3
[8] = tested on: Cicer arietinum; assay: Phytotoxicity in chickpea leaf assessed as chlorosis in the leaf at 10^-3 M by leaf puncture assay; assay type: organism-based; conditions: in vivo, 1000 µM
Summary of the method: (§4)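 Tomato and chickpea leaves were punctured and treated with toxin dissolved in MeOH and diluted with water (final 4% MeOH), tested from 10^-2 to 10^-7 M. Chlorosis and necrosis were recorded visually as spot symptoms.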

[9] = tested on: Aspergillus fumigatus; assay: Antifungal activity against Aspergillus fumigatus 1 after 48 hrs by broth micromethod assay; assay type: functional; summary of the method: as §3
[10] = tested on: Fusarium oxysporum f. sp. lycopersici; assay: Antifungal activity against Fusarium oxysporum f. sp. lycopersici ITEM 1462 at 15 ug/disk by paper disk method; assay type: functional; conditions: read-out: IZ; summary of the method: as §1
[11] = tested on: Fusarium subglutinans; assay: Antifungal activity against Fusarium subglutinans at 15 ug/disk by paper disk method; assay type: functional; summary of the method: as §1
[12] = tested on: Solanum lycopersicum; assay: Stimulation of root elongation in tomato at 10^-4 M; assay type: functional, organism-based
Summary of the method: (§5)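 Tomato seeds were surface-sterilized in 4% NaClO for 10 min and pregerminated 3 days in the dark. They were then placed 10 per dish on filter paper wetted with 2 mL of compound in 1% MeOH (10^-4 or 10^-5 M) and held 4 days at 25 °C under a 12-h photoperiod. Shoot and rootlet lengths were measured against control; done in triplicate, repeated once.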

[13] = tested on: Kluyveromyces marxianus; assay: Antifungal activity against Candida kefyr Y0601 after 24 hrs by broth micromethod assay; assay type: functional; summary of the method: as §3
[14] = tested on: Cryptococcus neoformans; assay: Antifungal activity against Cryptococcus neoformans 13 after 24 hrs by broth micromethod assay; assay type: functional; summary of the method: as §3
[15] = tested on: Botrytis cinerea; assay: Antifungal activity against Botrytis cinerea at 15 ug/disk by paper disk method; assay type: functional; conditions: read-out: IZ; summary of the method: as §1
[16] = tested on: Candida albicans; assay: Antifungal activity against Candida albicans 1 after 24 hrs by broth micromethod assay; assay type: functional; summary of the method: as §3
[17] = tested on: Kluyveromyces marxianus; assay: Antifungal activity against Kluyveromyces fragilis ITEM 1657 at 15 ug/disk by paper disk method; assay type: functional; conditions: read-out: IZ; summary of the method: as §2
[18] = tested on: Rhodotorula mucilaginosa; assay: Antifungal activity against Rhodotorula pilimanae at 15 ug/disk by […]; assay type: functional; conditions: read-out: IZ
[19] = tested on: Aspergillus flavus; assay: Antifungal activity against Aspergillus flavus 3 after 24 hrs by broth micromethod assay; assay type: functional; summary of the method: as §3
[20] = tested on: Cryptococcus neoformans; assay: Antifungal activity against Cryptococcus neoformans 13 after 72 hrs by broth micromethod assay; assay type: functional; summary of the method: as §3
[21] = tested on: Solanum lycopersicum; assay: Phytotoxicity against tomato assessed as seedling germination; assay type: organism-based; conditions: in vivo; summary of the method: as §5
[22] = tested on: Aspergillus flavus; assay: Antifungal activity against Aspergillus flavus ITEM 9 at 15 ug/disk by paper disk method; assay type: functional; conditions: read-out: IZ; summary of the method: as §1
[23] = tested on: Cicer arietinum; assay: Phytotoxicity against chickpea cells at 10^-5 M; assay type: organism-based; conditions: 10 µM
Summary of the method: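 Cells came from 2-week-old chickpea leaves by enzyme digestion, washed in holding buffer at pH 5.55, and mixed 1:1 with compound (final 10^-5 to 10^-3 M in 1% MeOH). They were held 3 h at 25 °C in the dark, then stained with fluorescein diacetate. Viability was scored on 30 cells by fluorescence microscopy. Fusaric acid served as positive control; repeated twice.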

[24] = (§6) Toxicity against Artemia salina larvae; assay type: organism-based; conditions: in vivo
Summary of the method: (§7)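 Quadruplicate wells; mortality counted after 24 and 36 h at 27 °C. LC50 from probit analysis of dose-mortality data from six independent experiments.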

[25] = tested on: Priestia megaterium; assay: Antimicrobial activity against Bacillus megaterium at 30 ug/disk by agar diffusion method; assay type: functional, organism-based
[26] = tested on: Fusarium graminearum; assay: Antifungal activity against Fusarium graminearum ITEM 2 at 15 ug/disk by paper disk method; assay type: functional; conditions: read-out: IZ
Summary of the method: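 Agar overlay diffusion: 0.7% water-agar with 10^4 conidia/mL of test fungus poured over PDA; 6-mm cellulose disks impregnated with methanolic compound solution, air-dried. Incubated 25 °C for 24-72 h by fungus; growth-inhibition halo diameter from three replicate disks. Agar under disks then subcultured on PDA to score fungicidal/fungistatic classes. Repeated twice, averaged.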

[27] = tested on: Solanum lycopersicum; assay: Phytotoxicity in tomato leaf assessed as chlorosis in the leaf at 10^-4 M by tomato cutting assay; assay type: organism-based; conditions: in vivo, 100 µM
Summary of the method: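 Young greenhouse tomato plants were cut, and the stems were immersed in toxin solutions (MeOH stock diluted with water; 10^-3 to 10^-6 M). They were held 24 h at 22 °C under a 12-h photoperiod, then moved to distilled water for 48 h more, and symptoms were scored visually.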

[28] = tested on: Cladosporium cucumerinum; assay: Antifungal activity against Cladosporium cucumerinum ITEM 2095 at 15 ug/disk by paper disk method; assay type: functional; conditions: read-out: IZ; summary of the method: as §1
[29] = tested on: Fusarium incarnatum; assay: Antifungal activity against Fusarium semitectum ITEM 393 at 15 ug/disk by paper disk method; assay type: functional; conditions: read-out: IZ; summary of the method: as §1
[30] = tested on: Kluyveromyces marxianus; assay: Antifungal activity against Candida kefyr Y0601 after 72 hrs by broth micromethod assay; assay type: functional; summary of the method: as §3
[31] = tested on: Solanum lycopersicum; assay: Phytotoxicity in tomato leaf assessed as necrosis in the leaf at 10^-2 M by leaf puncture assay; assay type: organism-based; conditions: in vivo; summary of the method: as §4
[32] = tested on: Botrytis cinerea; assay: Antifungal activity against Botrytis cinerea ITEM 966 at 5 ug/disk by paper disk method; assay type: functional, organism-based; summary of the method: as §1
[33] = tested on: Kluyveromyces marxianus; assay: Antifungal activity against Candida kefyr Y0601 after 48 hrs by broth micromethod assay; assay type: functional; summary of the method: as §3
[34] = tested on: Solanum lycopersicum; assay: Phytotoxicity in tomato leaf assessed as necrosis in the leaf at 10^-3 M by leaf puncture assay; assay type: organism-based; conditions: in vivo, 1000 µM; summary of the method: as §4
[35] = tested on: Kluyveromyces marxianus; assay: Antifungal activity against Candida kefyr at 50 ug/disk by paper disk method; assay type: functional, organism-based
[36] = tested on: Penicillium verrucosum; assay: Antifungal activity against Penicillium verrucosum ITEM 439 at 5 ug/disk by paper disk method; assay type: functional, organism-based; summary of the method: as §2
[37] = tested on: Artemia salina; assay: as §6; assay type: organism-based; conditions: in vivo; summary of the method: as §7
[38] = tested on: Nakaseomyces glabratus; assay: Antifungal activity against Candida glabrata 12 after 48 hrs by broth micromethod assay; assay type: functional; summary of the method: as §3

Compound: CCCCCCC(C)C/C(C)=C\C(C)/C=C(C)/C=C/C(O)C(C)(C)c1cc(O)c([C@@H]2O[C@@H](CO)C[C@@H](O)[C@@H]2O)c(=O)o1 (stereo partly specified) [DEXOYFUSAPYRONE]
- zone of inhibition at 15 µg/disc [1]: 11.7 mm
- zone of inhibition at 15 µg/disc [2]: 16.3 mm
- zone of inhibition at 15 µg/disc [3]: 16.2 mm
- zone of inhibition at 15 µg/disc [4]: 11 mm
- Activity [5]: 3.12 µg/mL
- zone of inhibition at 15 µg/disc [6]: 10.8 mm
- Activity [7]: >50 µg/mL
- Activity [8]: Active
- Activity [9]: 3.12 µg/mL
- zone of inhibition at 15 µg/disc [10]: 4 mm
- Activity [11]: 0 mm
- Activity [12]: Active
- Activity [13]: >50 µg/mL
- Activity [14]: 6.25 µg/mL
- zone of inhibition at 15 µg/disc [15]: 17 mm
- Activity [16]: >50 µg/mL
- zone of inhibition at 15 µg/disc [17]: 0 mm
- zone of inhibition at 15 µg/disc [18]: 0 mm
- Activity [19]: 1.56 µg/mL
- Activity [20]: 6.25 µg/mL
- Activity [21]: Not Active
- zone of inhibition at 15 µg/disc [22]: 12.4 mm
- Activity [23]: Active
- LC50 [24]: 37.1 µM
- Activity [25]: inactive
- zone of inhibition at 15 µg/disc [26]: 10.8 mm
- Activity [27]: Active
- zone of inhibition at 15 µg/disc [28]: 13.5 mm
- zone of inhibition at 15 µg/disc [29]: 8 mm

Compound: CCCCCCC(C)C/C(C)=C\C(/C=C(C)/C=C/C(O)C(C)(C)c1cc(O)c([C@@H]2O[C@@H](CO)C[C@@H](O)[C@@H]2O)c(=O)o1)CO (stereo partly specified) [FUSAPYRONE]
- zone of inhibition at 15 µg/disc [1]: 20.3 mm
- zone of inhibition at 15 µg/disc [2]: 40 mm
- zone of inhibition at 15 µg/disc [3]: 28.7 mm
- zone of inhibition at 15 µg/disc [4]: 29.7 mm
- Activity [5]: 1.56 µg/mL
- zone of inhibition at 15 µg/disc [6]: 18.8 mm
- Activity [7]: >50 µg/mL
- Activity [30]: 3.12 µg/mL
- Activity [8]: Active
- Activity [31]: Active
- Activity [9]: 1.56 µg/mL
- zone of inhibition at 15 µg/disc [10]: 30 mm
- Activity [32]: inactive
- Activity [33]: 1.56 µg/mL
- Activity [11]: 6 mm
- Activity [12]: Active
- Activity [13]: 0.78 µg/mL
- Activity [14]: 6.25 µg/mL
- zone of inhibition at 15 µg/disc [15]: 30 mm
- Activity [16]: >50 µg/mL
- Activity [34]: Active
- zone of inhibition at 15 µg/disc [17]: 0 mm
- zone of inhibition at 15 µg/disc [18]: 0 mm
- Activity [19]: 1.56 µg/mL
- Activity [35]: Active
- Activity [36]: inactive
- Activity [20]: 6.25 µg/mL
- Activity [21]: Not Active
- zone of inhibition at 15 µg/disc [22]: 27.3 mm
- Activity [23]: Active
- Activity [37]: Not Active
- Activity [25]: inactive
- zone of inhibition at 15 µg/disc [26]: 26.5 mm
- Activity [27]: Active
- zone of inhibition at 15 µg/disc [28]: 33.3 mm
- zone of inhibition at 15 µg/disc [29]: 28.7 mm
- Activity [38]: >50 µg/mL
